In article PMC9924077 (Cell stem cell, 2022):

Key:
[1] = test system: hiPSC-derived cardiomyocytes; conditions: tested at concentrations exceeding 100 times the free Cmax; cited from earlier work
hiPSC-CMs = type: cell-based, human; conditions: for apparent risk in this study compared with actual clinical practice: hiPSC-CMs, Torsadogenic safety margin
[2] = risk of TdP arrhythmia at clinical exposures; cited from earlier work
DCM and HCM hiPSC-CMs = type: cell-based, human; conditions: for asystole safety margin versus isogenic control: DCM RBM20 p.R634Q and PLN p.R14del, HCM MYBPC3 p.R943X and TPM1 p.K37E versus isogenic control hiPSC-CMs; for Torsadogenic safety margin in DCM and HCM hiPSC-CMs versus isogenic control: DCM and HCM lines versus HD.15S1 isogenic control
Procedure, shortened: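 Cells were HCM (TPM1, MYBPC3) and DCM (TNNT2, RBM20, PLN) hiPSC-CMs made by Cas9/ssODN knock-in and Sanger-verified, plus isogenic control. They were plated at 25,000/well for ≥4 days, dye-loaded with VF2.1.Cl/Hoechst for 50 min at 37°C, exposed to drug for 15 min at 37°C, and imaged at 33 Hz for 10 s. Design: 8 doses, 3 differentiation batches × 3 technical repeats. CNN arrhythmic/asystolic probability was fitted by binomial glm against log dose, with EC50 and 95% CI.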

[3] = healthy donor hiPSC-CMs, 8 concentrations

SMILES	apparent risk in this study compared with actual clinical practice (hiPSC-CMs)	CiPA TdP risk classification [2]	asystole safety margin versus isogenic control (DCM and HCM hiPSC-CMs)	also measured
CC(C)COCC(CN(Cc1ccccc1)c1ccccc1)N1CCCC1 (stereo not drawn) [bepridil, Bepridil]	appeared less	high-risk		response in hiPSC-derived cardiomyocytes in previous studies [1]: non-arrhythmic responses
CN(CCOc1ccc(NS(C)(=O)=O)cc1)CCc1ccc(NS(C)(=O)=O)cc1 [dofetilide, Dofetilide]			heightened propensity to cause asystole	
O=C(CCCN1CC=C(n2c(=O)[nH]c3ccccc32)CC1)c1ccc(F)cc1 [droperidol, Droperidol]	riskier	intermediate risk	heightened propensity to cause asystole	Torsadogenic safety margin in DCM and HCM hiPSC-CMs versus isogenic control (DCM and HCM hiPSC-CMs): trended towards increased risk
CCCCCCCN(CC)CCCC(O)c1ccc(NS(C)(=O)=O)cc1 (stereo not drawn) [ibutilide, Ibutilide]		high	heightened propensity to cause asystole	arrhythmia probability (CNN) versus dose (hiPSC-CMs; [3]): continuous, dose-dependent increase in arrhythmia probability; Torsadogenic safety margin in DCM and HCM hiPSC-CMs versus isogenic control (DCM and HCM hiPSC-CMs): trended towards increased risk
Cc1cccc(C)c1OCC(C)N (stereo not drawn) [mexiletine, Mexiletine]	riskier	low-no risk		
COC(=O)C1=C(C)NC(C)=C(C(=O)OC)C1c1ccccc1[N+](=O)[O-] [nifedipine, Nifedipine]				asystole (probability of asystole class, CNN) versus dose (hiPSC-CMs; [3]): dose-dependent induction of asystole
Cc1nccn1CC1CCc2c(c3ccccc3n2C)C1=O (stereo not drawn) [ondansetron, Ondansetron]		intermediate		
COc1ccccc1OCC(O)CN1CCN(CC(=O)Nc2c(C)cccc2C)CC1 (stereo not drawn) [ranolazine, Ranolazine]	riskier	low-no risk		
